Assay results pooled from the literature.
Each line is one published result; the experiments were not run side by side. pEC50, pIC50, pKd, pKi: −log10 of the molar value.
CNR2: Cannabinoid receptor 2 (CNR2, Homo sapiens, UniProt P34972)
F10: Coagulation factor X (F10, Homo sapiens, UniProt P00742)
Ribonuclease H1: Ribonuclease H1 (Homo sapiens, UniProt O60930)

Structure (SMILES)	target	observed	action	technique	notes	quantity	result
CCCC[C@H](NC(C)=O)C(=O)N[C@H]1CC(=O)NCCCC[C@@H](C(=O)N2CCC[C@@H]2C(=O)N[C@@H](C(=O)N2CCC[C@@H]2C(N)=O)C(C)C)NC(=O)[C@H](Cc2c[nH]c3ccccc23)NC(=O)[C@H](CCCNC(=N)N)NC(=O)[C@@H](Cc2ccccc2)NC(=O)[C@@H]2CCCN2C1=O	Melanocortin receptor 5 (MC5R, Homo sapiens, UniProt P33032)	cAMP	agonist	–	–	pEC50	9.41
c1cncc([C@@H]2CCCN2)c1	Neuronal acetylcholine receptor; alpha2/beta2 (Rattus norvegicus, UniProt P12389+P12390)	cell-free assay	–	radioligand	–	pKi	7.06
CC(C)(NC(=O)c1nn(CCCCC(F)(F)F)c2ccccc12)c1cccc(C(N)=O)c1	CNR2	ligand displacement	–	radioligand	cell membranes	pKi	6.52
CC[C@H](C)[C@@H](C(=O)N1CCC[C@H]1c1nccs1)N(C)C(=O)[C@H](CC(C)C)N(C)C(=O)[C@H](Cc1ccc(OC)cc1)N(C)C(=O)/C=C(\C)OC	CNR2	ligand displacement	–	radioligand	–	pIC50	5.21
CC(C)(NC(=O)c1nn(CC2CCCC2)c2ccccc12)c1cccc(C(N)=O)c1	CNR2	ligand displacement	–	radioligand	cell membranes	pKi	6.96
CCCCC/C=C\C/C=C\C/C=C\Cc1ccccc1CCCC(=O)N[C@H](C)CO	CNR2	β-arrestin recruitment	agonist	–	–	pEC50	7.83
C[C@H](NC(=O)[C@H](CCC(N)=O)NC(=O)CCCCNC(=N)N)C(=O)N[C@@H](CCCNC(=N)N)C(=O)c1nc2ccccc2s1	F10	cell-free assay	–	–	–	pKi	7.07
COc1ccc(-c2cccc(Nc3cc(=O)n(O)c(=O)n3C)c2)cc1	Ribonuclease H1	enzyme activity	inhibitor	–	–	pIC50	< 5.00
CCCCC/C=C\[C@H](C)/C=C\C/C=C\Cc1ccccc1CCCC(=O)OC(CO)CO	CNR2	β-arrestin recruitment	agonist	–	–	pEC50	5.38
O=[N+]([O-])c1ccc(O)c([N+](=O)[O-])c1	Casein kinase I isoform alpha (CSNK1A1, Homo sapiens, UniProt P48729)	binding	–	SPR	–	pKd	< 4.30
CCCCC/C=C\[C@H](C)/C=C\C/C=C\Cc1ccccc1CCCC(=O)N[C@H](C)CO	CNR2	cAMP	agonist	–	–	pEC50	6.12
CCOC(=O)N[C@@H](CCCNC(=N)N)C(=O)N[C@@H](CCC(N)=O)C(=O)N[C@@H](Cc1ccccc1)C(=O)N[C@@H](CCCNC(=N)N)C(=O)c1nc2ccccc2s1	F10	cell-free assay	–	–	–	pKi	7.82
CC(C)(NC(=O)c1nn(Cc2ccc(C#N)cc2)c2ccccc12)c1cccc(C(N)=O)c1	CNR2	ligand displacement	–	radioligand	cell membranes	pKi	6.54
O=C1Cc2cc(-c3ccco3)ccc2C(=O)N1O	Ribonuclease H1	enzyme activity	inhibitor	–	–	pIC50	5.62
CC(C)(C#N)CCCn1nc(C(=O)NC(C)(C)c2cccc(C(N)=O)c2)c2ccccc21	CNR2	ligand displacement	–	radioligand	cell membranes	pKi	6.89
CCCCCc1ccccc1C/C=C\C/C=C\C/C=C\CCCC(=O)N[C@H](C)CO	CNR2	β-arrestin recruitment	agonist	–	–	pEC50	6.36
